Test results: PubChem BioAssay AID504383 (The Scripps Research Institute Molecular Screening Center, 2011)
“And” between values parts separate entries of the source, which are not always exact repeats. Equal entries are not always repeated. About 1,200 (48%) of roughly 2,500 compounds were called active. So high a share suggests a set chosen from earlier hits. Some of the results follow. Values without a mark were called inactive.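 Rule for the calls: active = mean activation above the low control average plus 3 SD, as set in the primary screen (cut at about 12% in these data); inactive = the rest.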

What follows are molecules tested against Troponin I, cardiac muscle (Homo sapiens) + Troponin T, cardiac muscle (Homo sapiens) + Troponin C, slow skeletal and cardiac muscles (Homo sapiens) (UniProt P19429+P45379+P63316) (assay: cardiac RTF calcium sensitivity activators, confirmation, biochemical, IANBD-TnC fluorescence, triplicate (AID 504383;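 note: 0% = DMSO at 0.472 mM calcium and 100% = DMSO at 2.9 mM calcium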)). Details: IANBD-labeled cardiac RTF, Ca2+ sensitivity fluorescence, at 7.2 µM, hits give high values, tested at EC20 calcium, 0.472 mM.
Method in brief: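 Material: labelled regulated thin filaments; Reagent: 0.472 mM calcium; Incubation: 15 min compound incubation with filaments at 25 °C; Detection: filament fluorescence intensity; Evaluation: fluorescence increase normalised to calcium controls; Benchmarks: low control EC20 calcium, high control EC100 calcium.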

Structure (SMILES) | activation
CN(C)P(=O)(CCl)Nc1ccccc1 (centres undefined) | 38.8% (active)
O=C(O)C1=CC2c3ccccc3C1c1ccccc12 | 11.7% (active)
CCN1C[C@]2(CO)CC[C@H](OC)[C@@]34C5C[C@H]6[C@H](OC)C5[C@](O)(C[C@H]6OC)[C@@H](C(OC)C23)[C@@H]14 (some centres undefined) | 15.5% (active)
CCN(CC)C(=O)c1ccc(NC(=O)COc2ccc([N+](=O)[O-])cc2Cl)cc1 | 4.48%
CN1CCC2(CC1)C(C#N)=C(N)NC(S)=C2C#N | 6.17% and 11.4%
CC(C)n1c(=O)c(C=Nc2cccc([N+](=O)[O-])c2)c(O)n(CCc2ccccc2)c1=O | 19.7% (active)
Cc1cc(Cl)nc(N)n1 | 96.2% (active)
Nc1ccc2nonc2c1[N+](=O)[O-] | 6.77%
Cc1cc2c(C(F)(F)F)cc(=O)oc2c2c1NCCC2 | 79.4% (active)
O=c1cc(C(F)(F)F)c2cc3c4c(c2o1)CCCN4CCC3 | 67.7% (active)
CN1CCN(c2ccc3c(c2)S(=O)(=O)c2ccccc2C3=O)CC1 | 2.45%
CC(C)C[C@H]1C(=O)N2CCC[C@H]2[C@]2(O)O[C@](NC(=O)[C@@H]3C=C4c5cccc6[nH]cc(c56)C[C@H]4N(C)C3)(C(C)C)C(=O)N12 | 8.78%
C#C[C@]1(O)CC[C@H]2[C@@H]3CCC4=Cc5nc6nc7ccccc7n6cc5C[C@]4(C)[C@H]3CC[C@@]21C | 6.44%
C[C@]12CCC3C(CC[C@H]4C[C@@H](O)[C@H](O)C[C@]34C)C1CC[C@@H]2O (some centres undefined) | 24.5% (active)
C=Cn1ccnc1P(=S)(c1nccn1C=C)c1nccn1C=C | 23.4% (active)
CCOP(=O)(Cc1cc(C#N)oc1C)OCC | 7.87%
COc1ccc(N=Nc2c(O)[nH]c(=S)[nH]c2=O)cc1 | 6.09%

Structure (SMILES) | activation
Cc1ccc(C)c(Cn2c(C(=O)O)c(C=O)c3ccccc32)c1 | 4.27%
CN1CCN(Cc2cn(C)c3ccccc23)CC1CCO (centres undefined) | 40.5% (active)
Nc1c2c(nc3ccccc13)CCN(Cc1ccccc1)C2 | 87.8% (active)
CCOC(=O)c1ccccc1C(=O)OCC | 4170% (active)
C[C@]12CCC(=O)C=C1CC[C@@H]1[C@@H]2CC[C@]2(C)C(=O)CC[C@@H]12 | -0.04%
CN1/C(=C\C=C2C(=O)NC(=O)NC2=O)C(C)(C)c2ccccc21 | 9.74%
CCC1(C)OC(c2ccccc2)=C/C(=C/C=C2C(=O)NC(=O)NC2=O)O1 (centres undefined) | 32.1% (active)
COC(=O)C1=C(c2cccc(C#N)c2)C[C@@H]2CC[C@H]1N2C(=O)N1CCOCC1 | 14.3% (active)
O=C1NC(=S)SC1=Cc1ccc(N(CCCl)CCCl)cc1 | 0.25%
CC1(C)OC(c2ccccc2)=C/C(=C/C=C2C(=O)NC(=O)NC2=O)O1 | 6.59%
CCOC(=O)C1CCCN(c2ccc([N+](=O)[O-])c3nonc23)C1 (centres undefined) | 16.5% [scaled from EC20 to saturating calcium] (active)
COC(=O)[C@H]1C[C@@H]1[C@H](NP(=O)(c1ccccc1)c1ccccc1)c1ccccc1 | -0.05%
CCOCCCn1c(N)c(C(=O)Nc2sc3c(c2C(=O)OC)CCCC3)c2nc3ccccc3nc21 | 12.7% (active)
CC(C)c1ccc(N2C(=O)NC(=O)/C(=C/C=C/c3ccco3)C2=O)cc1 | 7.28%
O=[N+]([O-])c1ccc(N2CCCCCC2)c2nonc12 | 31.9% (active)
CCOC(=O)c1cc(CC)sc1/N=C/c1c(O)[nH]c(=S)[nH]c1=O | 8.76%
O=[N+]([O-])c1ccc(N2CCCC2)c2ncccc12 | 38.3% (active)
